Compound activity: PubChem BioAssay, Broad Institute
PvdQ acylase: blocks Pseudomonas aeruginosa PvdQ acylase activity. purified PvdQ acylase, fluorescence plate reader. inhibition, % at 10 µM. actives 0.063% (n = 340,000). AID 488965; in the data active = inhibition above about 30%, passing the limit was not always enough; inconclusive = no clear call, values can overlap the other calls;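 also: 0% = vehicle neutral wells and 100% = reference inhibitor wells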
CAL PDZ FP-1: blocks peptide binding to human CAL PDZ domain. Q9HD26. purified CAL PDZ, TMR-peptide fluorescence polarization, 1 h. inhibition, % at 20 µM. actives 0.02% (n = 330,000);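 active = highest replicate inhibition of at least 40%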;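 also: plate controls were DMSO neutral control wells for no effect and unlabeled competitor peptide control wells for full effect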
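material = purified tagged CAL PDZ domain construct (CerCALP) | buffer or medium = sodium phosphate/NaCl buffer pH 7.4 with TCEP, IgG, Thesit | reagent = TMR-labelled reporter peptide T*-PRC34 bound in PDZ groove | incubation = 1 h room-temperature incubation prior to read | measured by = fluorescence polarization (mP) | evaluation = percent inhibition from loss of millipolarization | control set = unlabelled peptide and DMSO controls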
CAL PDZ FP-2: inhibitors of human CAL PDZ peptide binding; actives 0.92% (n = 300,000); inhibition, % at 24.9 µM; AID 602252; Q9HD26; purified CAL PDZ, TMR-peptide fluorescence polarization, 1 h;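 active = mean inhibition of at least 30% with at least half of replicates also reaching 30%; inconclusive = no clear call, values can overlap the other calls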;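 also: 0% = DMSO neutral control and 100% = excess unlabeled competitor peptide PRC23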
miR122 inh: blocks miR-122 activity in Huh7 sensor cells; Huh7 miR-122 Renilla luciferase sensor, 48 h; neutral wells = 0, positive control = 100; activation (reporter increase), % at 12.5 µM; actives 0.3% (n = 340,000);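 active = mean replicate activation score at least 90 and every replicate individually at or above 90; inconclusive = only one of the two criteria met; inactive = neither criterion met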;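 also: higher luciferase means less miR-122 activity so hits act as miR-122 inhibitors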
The depositor's hits bear a star; [ ] = dose if it differs, or a comment. An excerpt weighted towards active compounds, which were near 0.95% of everything screened.

COc1ccc2[nH]cc(CCNC(=O)Cc3ccc(Br)cc3)c2c1 was read as PvdQ acylase -0.4, CAL PDZ FP-1 -0.2, CAL PDZ FP-2 -3.2 and miR122 inh 0.0.
Screening N/N=C(/Cc1nc2ccccc2[nH]1)c1ccc([N+](=O)[O-])cc1 returned PvdQ acylase -6.2, CAL PDZ FP-1 0.0 and CAL PDZ FP-2 73.5*.
Cc1noc(C)c1CSc1nc2ccccc2c(=O)n1-c1ccccc1 was read as PvdQ acylase -11.5, CAL PDZ FP-1 -0.7, CAL PDZ FP-2 -5.5 and miR122 inh 98.6*.
For Cc1nn(CC(=O)N2CC(=O)Nc3ccccc32)c(C)c1[N+](=O)[O-] the results were PvdQ acylase -14.7, CAL PDZ FP-1 1.4, CAL PDZ FP-2 63.1* and miR122 inh -2.8.
`CCOC(=O)C1(CC2CCCCO2)CCN(Cc2nccn2-c2ccc(OC)cc2)CC1` (stereo not given) gave PvdQ acylase -10.3, CAL PDZ FP-1 -0.7 and CAL PDZ FP-2 1.6.
Screening COc1cc(S(=O)(=O)Nc2cccc3cn[nH]c23)c(OC)cc1Cl returned PvdQ acylase -13.7, CAL PDZ FP-1 -0.6, CAL PDZ FP-2 95.1* and miR122 inh 19.9.
`COc1ccc(O)c(C(=O)CC(=O)c2ccccc2C)c1` gave PvdQ acylase 5.1, CAL PDZ FP-1 -1.2 and miR122 inh 23.1.
CCOC(=O)c1oc2cc(C)cc(O)c2c(=O)c1-c1csc(C)n1 was read as PvdQ acylase 0.6, CAL PDZ FP-1 -0.2, CAL PDZ FP-2 1.8 and miR122 inh 2.6.
For Cc1ccc(N2C(=O)C3C4CC(=O)C(c5ccccc54)C3C2=O)cc1 (stereo not given) the results were PvdQ acylase -4.3, CAL PDZ FP-1 -1.6, CAL PDZ FP-2 0.7 and miR122 inh inconclusive.
For CC(C)(C)NC(=O)C(c1ccncc1)N(Cc1ccco1)C(=O)c1ccc(-c2ccccc2)[nH]1 (stereo not given) the results were PvdQ acylase 7.4, CAL PDZ FP-1 -0.7 and CAL PDZ FP-2 7.7.
CC1CCN(Cc2nnnn2CCCC(=O)NCC(C)(C)N2CCOCC2)CC1 was read as PvdQ acylase -6.1, CAL PDZ FP-1 -0.6, CAL PDZ FP-2 -2.5 and miR122 inh 4.6.
For CCn1c(SCC(=O)Nc2cc(C)on2)nnc1-c1cccc(C)c1 the results were PvdQ acylase -17.0, CAL PDZ FP-1 0.1, CAL PDZ FP-2 47.8* and miR122 inh -2.9.
O=C(Nc1cc(S(=O)(=O)N2CCOCC2)ccc1Cl)C(=O)c1c(-c2ccccc2)cc2ccccn12 was read as PvdQ acylase -12.2, CAL PDZ FP-1 -3.3, CAL PDZ FP-2 -0.5 and miR122 inh 154.9*.
`CCCC(=O)n1nc(-c2ccc(C)cc2)nc1NCc1ccco1` gave PvdQ acylase -8.8, CAL PDZ FP-1 1.9 and CAL PDZ FP-2 80.6*.
`COc1ccc(C(=O)Oc2cc3c4c(c2)C(C)=CC(C)(C)N4C(=O)C3=O)cc1OC` gave PvdQ acylase 1.4, CAL PDZ FP-1 -2.0, CAL PDZ FP-2 -2.3 and miR122 inh -3.5.
`Cc1ccc(NS(=O)(=O)c2cc(C(=O)NCc3ccncc3)ccc2C)cc1` gave PvdQ acylase -19.0, CAL PDZ FP-1 -2.9, CAL PDZ FP-2 -6.7 and miR122 inh 116.8*.
For COc1ccc(C(CNC(=O)COc2c(C)cc(C)cc2C)N2CCOCC2)cc1 (stereo not given) the results were PvdQ acylase -15.7, CAL PDZ FP-1 -0.4 and CAL PDZ FP-2 67.7*.
Screening Cc1cccc(NC(=O)CN2C(=O)N/C(=C/c3cc(C)n(-c4ccncc4)c3C)C2=O)c1 returned PvdQ acylase -1.4, CAL PDZ FP-1 -0.7, CAL PDZ FP-2 -9.9 and miR122 inh -6.0.
For Cc1c(-c2ccn[nH]2)cc(NC(=O)c2ccc(Cl)cc2)c(=O)n1N the results were PvdQ acylase -14.7, CAL PDZ FP-1 -0.5, CAL PDZ FP-2 3.0 and miR122 inh 9.0.
Screening CC1=C(C(=O)OC(C)C)C(c2ccc(N(C)C)cc2)C2=C(CC(C)(C)CC2=O)N1 (stereo not given) returned PvdQ acylase 0.6, CAL PDZ FP-1 1.5, CAL PDZ FP-2 1.0 and miR122 inh 150.2*.
Screening Cc1ccc(N2C(=O)C3C(C2=O)C(C(=O)c2ccc(Cl)cc2)N2CCCC32)cc1 (stereo not given) returned PvdQ acylase -9.5, CAL PDZ FP-1 0.0, CAL PDZ FP-2 41.9* and miR122 inh 1.4.
COc1ccc(NC(C)=O)cc1NC(=O)c1ccc(C#N)cc1 was read as PvdQ acylase -3.3, CAL PDZ FP-1 -1.9, CAL PDZ FP-2 30.7* and miR122 inh 0.6.
For Cc1nn(C)c(C)c1S(=O)(=O)NCc1cccs1 the results were PvdQ acylase -23.5, CAL PDZ FP-1 -1.5 and miR122 inh 109.3*.
Screening O=C(NCCN1CCOCC1)C(=O)NCc1ccc2c(c1)OCO2 returned PvdQ acylase -6.0, CAL PDZ FP-1 0.2, CAL PDZ FP-2 3.8 and miR122 inh 0.8.
